Converted amounts (≈) assume the structure as drawn. *1 amine or outer side, *2 acyl side, *3 side chain or, on linkers, in order; H or OH if unused. Where a SMILES comes first, the peptide text is derived from it. Bridges are numbered along the chain shown (N, C = ends). [ ]: non-standard residue; d: D form. The star is where a group is joined. pTerphenylCO(4''-OnC5H11) = CCCCCOc1ccc(-c2ccc(-c3ccc(C(=O)*)cc3)cc2)cc1; Orn(4R-OH,5R-OH) = O=C([C@H](C[C@@H](O)[C@@H](O)N[*:3])N[*:1])[*:2]; hTyr(3S-OH,4S-OH) = N[C@H](C(=O)O)[C@H](O)[C@@H](O)c1ccc(O)cc1; Pro(3S-OH,4S-Me) = C[C@H]1CN[C@H](C(=O)O)[C@H]1O; Hyp = O=C(O)[C@@H]1C[C@@H](O)CN1
Experiments:
Format in all cases: functional
Fennellia nivea = assay: Antimicrobial activity against Aspergillus niveus by broth microdilution method
Outline: (§1)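 Clinical mould isolates, tested by broth microdilution using the AFST-EUCAST reference method for filamentous fungi. For echinocandins, the endpoint was the minimum effective concentration: the lowest drug concentration giving aberrant hyphal growth, read with an inverted microscope.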

Aspergillus ustus = assay: Antimicrobial activity against Aspergillus ustus by broth microdilution method; outline: as §1
Aspergillus fumigatus = assay: Antimicrobial activity against Aspergillus fumigatus by broth microdilution method; outline: as §1
Trichosporon asahii = assay: Antimicrobial activity against Trichosporon asahii by broth microdilution method
Outline: (§2)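 Nonfermentative yeast clinical isolates (Rhodotorula, Trichosporon) tested by broth microdilution. The EUCAST yeast recommendations were followed strictly, with one minor modification to improve growth. MIC was read as the endpoint.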

Exophiala dermatitidis = assay: Antimicrobial activity against Exophiala dermatitidis by broth microdilution method
Kluyveromyces marxianus = assay: Antimicrobial activity against Candida kefyr by broth microdilution method
Outline: (§3)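 Clinical isolates from human patients, tested by broth microdilution using the AFST-EUCAST reference procedure for fermentative yeasts. The MIC was read per that reference method.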

Lewia infectoria = assay: Antimicrobial activity against Alternaria infectoria by broth microdilution method; outline: as §1
Cladosporium = assay: Antimicrobial activity against Cladosporium spp. by broth microdilution method; outline: as §1
Fusarium oxysporum = assay: Antimicrobial activity against Fusarium oxysporum by broth microdilution method; outline: as §1
Scytalidium hyalinum = assay: Antimicrobial activity against Scytalidium hyalinum by broth microdilution method; details: Neoscytalidium hyalinum
Outline: (§4)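 Filamentous fungus clinical isolates tested by the AFST-EUCAST reference broth microdilution method for moulds. For echinocandins, the endpoint was the minimum effective concentration: the lowest drug concentration giving aberrant hyphal growth, read with an inverted microscope.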

Alternaria alternata = assay: Antimicrobial activity against Alternaria alternata by broth microdilution method; outline: as §1
Lecythophora hoffmannii = assay: Antimicrobial activity against Lecythophora hoffmannii by broth microdilution method; details: Coniochaeta hoffmannii; outline: as §4
[1] = tested on: Cladophialophora bantiana; assay: Antimicrobial activity against Cladophialophora bantiana by broth microdilution method; outline: as §1
Candida parapsilosis = assay: Antimicrobial activity against Candida parapsilosis by broth microdilution method; details: Lodderomyces parapsilosis; outline: as §3
Aspergillus sclerotiorum = assay: Antimicrobial activity against Aspergillus sclerotiorum by broth microdilution method; outline: as §1
Candida metapsilosis = assay: Antimicrobial activity against Candida metapsilosis by broth microdilution method; details: Lodderomyces metapsilosis; outline: as §3
Beauveria bassiana = assay: Antimicrobial activity against Beauveria bassiana by broth microdilution method; outline: as §1
Candida albicans = assay: Antimicrobial activity against Candida albicans by broth microdilution method; outline: as §3
Pichia norvegensis = assay: Antimicrobial activity against Candida norvegensis by broth microdilution method; outline: as §3
Trichosporon jirovecii = assay: Antimicrobial activity against Trichosporon jirovecii by broth microdilution method; details: Cutaneotrichosporon jirovecii; outline: as §2
Rhizomucor = assay: Antimicrobial activity against Rhizomucor spp.by broth microdilution method; outline: as §4
[2] = tested on: Meyerozyma guilliermondii; assay: Antimicrobial activity against Candida guilliermondii by broth microdilution method; outline: as §3
Rhodotorula mucilaginosa = assay: Antimicrobial activity against Rhodotorula mucilaginosa by broth microdilution method; outline: as §2
Trichosporon dermatis = assay: Antimicrobial activity against Trichosporon dermatis by broth microdilution method; details: Cutaneotrichosporon dermatis; outline: as §2
Wickerhamomyces anomalus = assay: Antimicrobial activity against Candida pelliculosa by broth microdilution method; details: Hansenula anomala; outline: as §3
Paecilomyces lilacinus = assay: Antimicrobial activity against Paecilomyces lilacinus by broth microdilution method; details: Purpureocillium lilacinum; outline: as §4
Neurospora sitophila = assay: Antimicrobial activity against Chrysonilia sitophila by broth microdilution method; outline: as §1
[Candida] intermedia = Antimicrobial activity against Candida intermedia by broth microdilution method; details: Sungouiella intermedia; outline: as §3
[3] = tested on: Cunninghamella bertholletiae; assay: Antimicrobial activity against Cunninghamella bertholletiae by broth microdilution method; outline: as §1
[4] = tested on: Kazachstania pintolopesii; assay: Antimicrobial activity against Candida pintolopesii by broth microdilution method; details: Arxiozyma pintolopesii; outline: as §3
Paecilomyces variotii = assay: Antimicrobial activity against Paecilomyces variotii by broth microdilution method; outline: as §4
Rhodotorula glutinis = assay: Antimicrobial activity against Rhodotorula glutinis by broth microdilution method; outline: as §2
[5] = Antimicrobial activity against Hormographiella aspergillata by broth microdilution method; details: Coprinopsis cinerea; outline: as §4
Fusarium proliferatum = assay: Antimicrobial activity against Fusarium proliferatum by broth microdilution method; outline: as §1
Scedosporium apiospermum = assay: Antimicrobial activity against Scedosporium apiospermum by broth microdilution method; outline: as §4
Candida orthopsilosis = assay: Antimicrobial activity against Candida orthopsilosis by broth microdilution method; details: Lodderomyces orthopsilosis; outline: as §3
Trichosporon domesticum = assay: Antimicrobial activity against Trichosporon mycotoxinivorans by broth microdilution method; details: Apiotrichum domesticum
Outline: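 Spanish human clinical isolates were tested as nonfermentative yeasts by broth microdilution. The method strictly followed the EUCAST recommendations, with a minor modification to improve growth, and the read-out was the MIC.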

[6] = tested on: Scopulariopsis brevicaulis; assay: Antimicrobial activity against Scopulariopsis brevicaulis by broth microdilution method; outline: as §4
Torulaspora delbrueckii = assay: Antimicrobial activity against Candida coliculosa by broth microdilution method; outline: as §3
Fusarium reticulatum = assay: Antimicrobial activity against Fusarium reticulatum by broth microdilution method; outline: as §4
Lomentospora prolificans = assay: Antimicrobial activity against Scedosporium prolificans by broth microdilution method; outline: as §4
Fusarium verticillioides = assay: Antimicrobial activity against Fusarium verticillioides by broth microdilution method; outline: as §4
Aspergillus terreus = assay: Antimicrobial activity against Aspergillus terreus by broth microdilution method; outline: as §1
Saccharomyces cerevisiae = assay: Antimicrobial activity against Saccharomyces cerevisiae by broth microdilution method
[7] = Antimicrobial activity against Rhizopus microsporus by broth microdilution method; outline: as §4

SMILES: CCCCCOc1ccc(-c2ccc(-c3ccc(C(=O)N[C@H]4C[C@@H](O)[C@@H](O)NC(=O)[C@@H]5[C@@H](O)[C@@H](C)CN5C(=O)[C@H]([C@@H](C)O)NC(=O)[C@H]([C@H](O)[C@@H](O)c5ccc(O)cc5)NC(=O)[C@@H]5C[C@@H](O)CN5C(=O)[C@H]([C@@H](C)O)NC4=O)cc3)cc2)cc1 [ANIDULAFUNGIN] ({pTerphenylCO(4''-OnC5H11)}-[Orn(4R-OH,5R-OH)]T[Hyp][hTyr(3S-OH,4S-OH)]T[Pro(3S-OH,4S-Me)]; lactam 1-C)
- MIC50 (Fennellia nivea): 0.06 µg/mL (≈ 0.0526 µM)
- MIC90 (Fennellia nivea): 0.25 µg/mL (≈ 0.219 µM)
- MIC50 (Aspergillus ustus): 0.06 µg/mL (≈ 0.0526 µM)
- MIC90 (Aspergillus ustus): 0.25 µg/mL (≈ 0.219 µM)
- MIC50 (Aspergillus fumigatus): 0.03 µg/mL (≈ 0.0263 µM)
- MIC90 (Aspergillus fumigatus): 0.03 µg/mL (≈ 0.0263 µM)
- MIC50 (Trichosporon asahii): > 16 µg/mL
- MIC90 (Trichosporon asahii): > 16 µg/mL
- MIC50 (Exophiala dermatitidis): 0.03 µg/mL (≈ 0.0263 µM)
- MIC90 (Exophiala dermatitidis): 0.06 µg/mL (≈ 0.0526 µM)
- MIC50 (Kluyveromyces marxianus): 0.03 µg/mL (≈ 0.0263 µM)
- MIC90 (Kluyveromyces marxianus): 0.03 µg/mL (≈ 0.0263 µM)
- MIC50 (Lewia infectoria): 2 µg/mL (≈ 1.75 µM)
- MIC90 (Lewia infectoria): > 16 µg/mL
- MIC50 (Cladosporium): 0.03 µg/mL (≈ 0.0263 µM)
- MIC90 (Cladosporium): 0.06 µg/mL (≈ 0.0526 µM)
- MIC50 (Fusarium oxysporum): > 16 µg/mL
- MIC90 (Fusarium oxysporum): > 16 µg/mL
- MIC50 (Scytalidium hyalinum): 0.03 µg/mL (≈ 0.0263 µM)
- MIC90 (Scytalidium hyalinum): 0.06 µg/mL (≈ 0.0526 µM)
- MIC50 (Alternaria alternata): 0.06 µg/mL (≈ 0.0526 µM)
- MIC90 (Alternaria alternata): > 16 µg/mL
- MIC50 (Lecythophora hoffmannii): 0.03 µg/mL (≈ 0.0263 µM)
- MIC90 (Lecythophora hoffmannii): 0.06 µg/mL (≈ 0.0526 µM)
- MIC50 [1]: 0.03 µg/mL (≈ 0.0263 µM)
- MIC90 [1]: 0.06 µg/mL (≈ 0.0526 µM)
- MIC50 (Candida parapsilosis): 1 µg/mL (≈ 0.877 µM)
- MIC90 (Candida parapsilosis): 2 µg/mL (≈ 1.75 µM)
- MIC50 (Aspergillus sclerotiorum): 0.06 µg/mL (≈ 0.0526 µM)
- MIC90 (Aspergillus sclerotiorum): 0.25 µg/mL (≈ 0.219 µM)
- MIC50 (Candida metapsilosis): 0.06 µg/mL (≈ 0.0526 µM)
- MIC90 (Candida metapsilosis): 0.25 µg/mL (≈ 0.219 µM)
- MIC50 (Beauveria bassiana): > 16 µg/mL
- MIC90 (Beauveria bassiana): > 16 µg/mL
- MIC50 (Candida albicans): 0.03 µg/mL (≈ 0.0263 µM)
- MIC90 (Candida albicans): 0.03 µg/mL (≈ 0.0263 µM)
- MIC50 (Pichia norvegensis): 0.06 µg/mL (≈ 0.0526 µM)
- MIC90 (Pichia norvegensis): 0.25 µg/mL (≈ 0.219 µM)
- MIC50 (Trichosporon jirovecii): > 16 µg/mL
- MIC90 (Trichosporon jirovecii): > 16 µg/mL
- MIC50 (Rhizomucor): > 16 µg/mL
- MIC90 (Rhizomucor): > 16 µg/mL
- MIC50 [2]: 1 µg/mL (≈ 0.877 µM)
- MIC90 [2]: 8 µg/mL (≈ 7.02 µM)
- MIC50 (Rhodotorula mucilaginosa): > 16 µg/mL
- MIC90 (Rhodotorula mucilaginosa): > 16 µg/mL
- MIC50 (Trichosporon dermatis): > 16 µg/mL
- MIC90 (Trichosporon dermatis): > 16 µg/mL
- MIC50 (Wickerhamomyces anomalus): 0.06 µg/mL (≈ 0.0526 µM)
- MIC90 (Wickerhamomyces anomalus): 0.25 µg/mL (≈ 0.219 µM)
- MIC50 (Paecilomyces lilacinus): > 16 µg/mL
- MIC90 (Paecilomyces lilacinus): > 16 µg/mL
- MIC50 (Neurospora sitophila): > 16 µg/mL
- MIC90 (Neurospora sitophila): > 16 µg/mL
- MIC50 ([Candida] intermedia): 0.06 µg/mL (≈ 0.0526 µM)
- MIC90 ([Candida] intermedia): 0.25 µg/mL (≈ 0.219 µM)
- MIC50 [3]: > 16 µg/mL
- MIC90 [3]: > 16 µg/mL
- MIC50 [4]: 0.06 µg/mL (≈ 0.0526 µM)
- MIC90 [4]: 0.25 µg/mL (≈ 0.219 µM)
- MIC50 (Paecilomyces variotii): 0.03 µg/mL (≈ 0.0263 µM)
- MIC90 (Paecilomyces variotii): 0.03 µg/mL (≈ 0.0263 µM)
- MIC50 (Rhodotorula glutinis): > 16 µg/mL
- MIC90 (Rhodotorula glutinis): > 16 µg/mL
- MIC50 [5]: > 16 µg/mL
- MIC90 [5]: > 16 µg/mL
- MIC50 (Fusarium proliferatum): > 16 µg/mL
- MIC90 (Fusarium proliferatum): > 16 µg/mL
- MIC50 (Scedosporium apiospermum): 0.5 µg/mL (≈ 0.438 µM)
- MIC90 (Scedosporium apiospermum): 4 µg/mL (≈ 3.51 µM)
- MIC50 (Candida orthopsilosis): 0.06 µg/mL (≈ 0.0526 µM)
- MIC90 (Candida orthopsilosis): 0.25 µg/mL (≈ 0.219 µM)
- MIC50 (Trichosporon domesticum): > 16 µg/mL
- MIC90 (Trichosporon domesticum): > 16 µg/mL
- MIC50 [6]: > 16 µg/mL
- MIC90 [6]: > 16 µg/mL
- MIC50 (Torulaspora delbrueckii): 0.06 µg/mL (≈ 0.0526 µM)
- MIC90 (Torulaspora delbrueckii): 0.25 µg/mL (≈ 0.219 µM)
- MIC50 (Fusarium reticulatum): > 16 µg/mL
- MIC90 (Fusarium reticulatum): > 16 µg/mL
- MIC50 (Lomentospora prolificans): 4 µg/mL (≈ 3.51 µM)
- MIC90 (Lomentospora prolificans): > 16 µg/mL
- MIC50 (Fusarium verticillioides): > 16 µg/mL
- MIC90 (Fusarium verticillioides): > 16 µg/mL
- MIC50 (Aspergillus terreus): 0.03 µg/mL (≈ 0.0263 µM)
- MIC90 (Aspergillus terreus): 0.03 µg/mL (≈ 0.0263 µM)
- MIC50 (Saccharomyces cerevisiae): 0.12 µg/mL (≈ 0.105 µM)
- MIC90 (Saccharomyces cerevisiae): 0.25 µg/mL (≈ 0.219 µM)
- MIC50 [7]: > 16 µg/mL
- MIC90 [7]: > 16 µg/mL

Reference: ChEMBL document CHEMBL1649165, “Activity profile in vitro of micafungin against Spanish clinical isolates of common and emerging species of yeasts and molds” (2009)
